In brackets after ≈: the same amount, converted by molar mass. Several values for one entry are separate records, joined by “and”; a condition that tells them apart may be missing. Identical values can stand only once.
Experiments:
Staphylococcus aureus = test: Antimicrobial activity against Staphylococcus aureus after 24 hrs by well diffusion method; assay type: functional
In short: (§1)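 Well diffusion on nutrient agar. 10 mm wells cut with a sterile cork borer. Plates swab-inoculated from a 24 h bacterial subculture in nutrient broth. Compounds dissolved in chloroform and added to wells at 50 and 100 µM. Gentamycin used as standard. % inhibition derived from inhibition zone diameter.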

Pseudomonas aeruginosa = test: Antimicrobial activity against Pseudomonas aeruginosa after 24 hrs by well diffusion method; assay type: functional; in short: as §1
Escherichia coli = test: Antimicrobial activity against Escherichia coli after 24 hrs by well diffusion method; assay type: functional; in short: as §1
Salmonella typhi = test: Antimicrobial activity against Salmonella typhosa after 24 hrs by well diffusion method; assay type: functional, Salmonella enterica subsp. enterica serovar Typhi; in short: as §1
[1] = test system: Mycobacterium tuberculosis; test: Antitubercular activity against Mycobacterium tuberculosis H37Rv ATCC 27294 by microplate alamar blue assay; assay type: functional
In short: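 Compounds active in the primary screen were retested at lower concentrations against H37Rv by Microplate Alamar Blue Assay. MIC taken as the lowest concentration giving a 95% reduction in fluorescence relative to controls. Rifampin used as reference.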

[2] = test system: Mycobacterium tuberculosis; test: Antitubercular activity against Mycobacterium tuberculosis H37Rv ATCC 27294 at 6.25 ug/mL by microplate alamar blue assay; assay type: functional; settings: read-out: GI
In short: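 Primary screen against M. tuberculosis H37Rv (ATCC 27294) at a single concentration of 6.25 µg/mL. Broth microdilution Microplate Alamar Blue Assay in BACTEC 12B medium. Fluorescent compounds were instead run in the BACTEC 460 radiometric system. Percent growth inhibition reported; >95% counted as active. Rifampin used as reference.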

[3] = Cytotoxicity against african green monkey Vero C1008 cells at 6.25 to 50 ug/mL by neutral-red uptake assay; assay type: cell-based; settings: chlorocebus sabaeus
In short: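 Vero C-1008 cells exposed to compounds at 6.25–50 µg/mL. Cytotoxicity read out by neutral red uptake.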

| Molecule | inhibition zone (IZ) (Staphylococcus aureus) [mm] | inhibition zone (IZ) (Pseudomonas aeruginosa) [mm] | inhibition zone (IZ) (Escherichia coli) [mm] | inhibition zone (IZ) (Salmonella typhi) [mm] | MIC [1] | inhibition of growth at 6.25 µg/mL [2] [%] | Activity [3] | inhibition zone (IZ) (Salmonella typhi; Salmonella enterica subsp. enterica serovar Typhi) [mm] |
| --- | --- | --- | --- | --- | --- | --- | --- | --- |
| Fc1ccc(-n2cc(Cn3c(-c4cccc(F)c4)nc4ccccc43)nn2)cc1 | 26 | 19 | 20 | 19 | 0.58 µM and > 6.25 µg/mL | 96 | Non-toxic |  |
| Cc1ccc(-n2cc(Cn3c(-c4cccc(F)c4)nc4ccccc43)nn2)c(F)c1 | 18 | 13 | 21 | 18 | 3.13 µM and > 6.25 µg/mL | 96 | Non-toxic |  |
| Cc1ccccc1-n1cc(Cn2c(-c3cccc(F)c3)nc3ccccc32)nn1 | 16 | 19 | 14 | 17 | > 12.5 µg/mL |  | Non-toxic |  |
| COc1ccc(-n2cc(Cn3c(-c4cccc(F)c4)nc4ccccc43)nn2)cc1 | 20 | 26 | 18 | 21 | 6.25 µM and > 6.25 µg/mL | 96 | Non-toxic |  |
| Fc1cccc(-c2nc3ccccc3n2Cc2cn(-c3ccc(F)cc3F)nn2)c1 | 33 | 34 | 32 | 31 | 0.32 µM and > 6.25 µg/mL | 96 | Non-toxic |  |
| Fc1cccc(-c2nc3ccccc3n2Cc2cn(-c3ccc(F)c(F)c3)nn2)c1 | 32 | 31 | 30 | 29 | 0.34 µM and > 6.25 µg/mL | 96 | Non-toxic |  |
| CO[C@H]1/C=C/O[C@@]2(C)Oc3c(C)c(O)c4c(O)c(c(/C=N/N5CCN(C)CC5)c(O)c4c3C2=O)NC(=O)/C(C)=C\C=C\[C@H](C)[C@H](O)[C@@H](C)[C@@H](O)[C@@H](C)[C@H](OC(C)=O)[C@@H]1C [RIFAMPIN] |  |  |  |  | 0.015 µg/mL (≈ 0.0182 µM) |  |  |  |
| Cc1ccc(-n2cc(Cn3c(-c4cccc(F)c4)nc4ccccc43)nn2)cc1 | 18 | 20 | 19 | 17 | > 12.5 µg/mL |  | Non-toxic |  |
| Fc1cccc(-c2nc3ccccc3n2Cc2cn(-c3ccc(F)c(F)c3F)nn2)c1 | 31 | 33 | 29 | 30 | > 6.25 µg/mL |  | Non-toxic |  |
| Fc1cccc(-c2nc3ccccc3n2Cc2cn(-c3ccccc3)nn2)c1 | 26 | 28 | 17 | 18 | > 6.25 µg/mL |  | Non-toxic |  |
| Fc1cccc(-c2nc3ccccc3n2Cc2cn(-c3ccc(C(F)(F)F)cc3)nn2)c1 | 18 | 13 | 21 | 18 | > 6.25 µg/mL |  | Non-toxic |  |
| GENTAMICIN |  |  |  |  |  |  |  | 30 |
| COc1ccccc1-n1cc(Cn2c(-c3cccc(F)c3)nc3ccccc32)nn1 | 21 | 24 | 19 | 23 | > 6.25 µg/mL |  | Non-toxic |  |
